In ChEMBL document CHEMBL4359883, “4(1H)-quinolone derivatives overcome acquired resistance to anti-microtubule agents by targeting the colchicine site of β-tubulin” (Eur J Med Chem, 2019):
Values belong to the compound of their own block, whether it stands above or below them. Activity calls are given as the source filed them. No cut-off for these calls is given here.

What was measured:
[1] = system: CL1-0; experiment: Antiproliferative activity against human CL1-0 cells assessed as reduction in cell viability after 72 hrs by MTS assay; format: functional, cell-based; conditions: CL1-0, 72 h
In short: (§1)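 Cells plated at 2000/well, cultured overnight, then exposed to a range of compound concentrations for 72 h. MTS reagent added for 1–4 h at 37 °C and absorbance read at 490 nm. Cultured in RPMI 1640 or DMEM with 10% heat-inactivated FBS under 5% CO2. Data are the mean of three determinations.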

[2] = system: SK-OV-3; experiment: Antiproliferative activity against human SKOV3 cells assessed as reduction in cell viability after 72 hrs by MTS assay; format: functional, cell-based; conditions: SK-OV-3, 72 h; in short: as §1
[3] = system: IGROV-1; experiment: Antiproliferative activity against human IGROV1 cells assessed as reduction in cell viability after 72 hrs by MTS assay; format: functional, cell-based; conditions: IGROV-1, 72 h; in short: as §1
[4] = system: OVCAR-3; experiment: Antiproliferative activity against human OVCAR3 cells assessed as reduction in cell viability after 72 hrs by MTS assay; format: functional, cell-based; conditions: OVCAR-3, 72 h; in short: as §1
[5] = Antiproliferative activity against human OECM1 cells assessed as reduction in cell viability after 72 hrs by MTS assay; format: functional, cell-based; conditions: OECM1, 72 h; in short: as §1
[6] = system: SW-620; experiment: Antiproliferative activity against human SW620 cells assessed as reduction in cell viability after 72 hrs by MTS assay; format: functional, cell-based; conditions: SW-620, 72 h; in short: as §1
[7] = system: MOLT-4; experiment: Antiproliferative activity against human MOLT4 cells assessed as reduction in cell viability after 72 hrs by MTS assay; format: functional, cell-based; conditions: MOLT-4, 72 h; in short: as §1
[8] = Cytotoxicity against human bronchial epithelial cells assessed as reduction in cell viability after 72 hrs by MTS assay; format: cell-based
In short: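 Cells plated at 2000 per well, cultured overnight, then exposed to a range of compound concentrations for 72 h. MTS reagent added, 1–4 h at 37 °C, absorbance read at 490 nm. Mean of three determinations.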

[9] = system: CL1-0; experiment: Antiproliferative activity against human CL1-0 cells assessed as reduction in colony formation after 14 days by crystal violet staining based assay; format: functional, cell-based
In short: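 Seeded at 1000 cells/well, cultured overnight, then treated with 12.5–200 nM for 14 days. Colonies fixed in 3.7% paraformaldehyde, stained with 0.04% crystal violet and dissolved in DMSO, then absorbance read at 590 nm. Mean ± SD.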

[10] = system: CL1-0; experiment: Induction of apoptosis in human CL1-0 cells assessed as PARP cleavage at 20 nM by immunoblotting analysis; format: functional, cell-based; conditions: TDE = time-dependent effect
[11] = system: NCI-H1975; experiment: Induction of apoptosis in human NCI-H1975 cells assessed as cleaved caspase 3 expression at 40 nM by immunoblotting analysis; format: functional, cell-based; conditions: TDE = time-dependent effect
[12] = system: CL1-0; experiment: Induction of apoptosis in human CL1-0 cells assessed as cleaved caspase 9 after 24 hrs by immunoblotting analysis; format: functional, cell-based
[13] = system: NCI-H1975; experiment: Induction of apoptosis in human NCI-H1975 cells assessed as increase in cytochrome c level in cytosol at 40 to 80 nM after 24 hrs by immunoblotting analysis; format: functional, cell-based
[14] = system: CL1-0; experiment: Cell cycle arrest in human CL1-0 cells assessed as increase in cell population at sub-G1 phase after 24 hrs by propidium iodide-staining based flow cytometry; format: functional
In short: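 Cells treated for 24 h, then trypsinized and fixed overnight in ice-cold 70% ethanol. Stained for 30 min with propidium iodide (10 µg/mL) plus RNase (20 µg/mL), and DNA content measured by flow cytometry. Mean ± SD.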

[15] = system: CL1-0; experiment: Induction of mitotic arrest in human CL1-0 cells assessed as increase in phospho-histone H3 expression at 20 to 40 nM after 24 hrs by immunoblotting analysis; format: functional, cell-based
[16] = system: NCI-H1975; experiment: Induction of mitotic arrest in human NCI-H1975 cells assessed as increase in phospho-histone H3 expression at 40 to 80 nM after 24 hrs by immunoblotting analysis; format: functional, cell-based
[17] = target: Tubulin alpha (Homo sapiens) (UniProt P0DPH7+P68366+Q71U36+P68363+Q9BQE3+Q6PEY2+A6NHL2+Q9NY65); experiment: Induction of microtubule depolymerization in human CL1-0 cells assessed as increase in alpha tubulin soluble form by immunoblot analysis; format: cell-based
In short: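 Lysate spun at 16,000 rpm for 15 min at room temperature. Soluble (monomer) and particulate (polymer) fractions immunoblotted for α-tubulin.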

[18] = target: T1, Tubulin (Homo sapiens) (UniProt P68371+Q9H4B7+P0DPH7+P68366+Q13509+Q71U36+P04350+Q3ZCM7+P07437+P68363+Q9BQE3+Q6PEY2+Q13885+Q9BVA1+Q9BUF5); experiment: Binding affinity to tubulin (unknown origin) assessed as increase complex formation with compound by SPR analysis; format: protein-complex assay
In short: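 Biotin-tubulin (50 µg/mL) captured on a streptavidin chip to about 3,000 RU, with remaining sites blocked by biocytin and a free flow cell as reference. Compound injected at different concentrations in HBS-EP+ (pH 7.4) at 25 °C. KD obtained from steady-state fitting.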

[19] = target: T1, Tubulin (Homo sapiens); experiment: Binding affinity to tubulin (unknown origin) assessed as reduction in colchicine fluorescence after 1 hr in presence of colchicine by fluorescence based assay; format: protein-complex assay
In short: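 Tubulin (3 µM) mixed with colchicine (3 µM) and incubated with varying compound concentrations in PEM buffer, pH 6.9, for 1 h at 37 °C. Fluorescence read at ex 365/em 435 nm; mean ± SD.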

[20] = system: NCI-H1975; experiment: Induction of apoptosis in human NCI-H1975 cells assessed as increase in p-HH3 expression at 25 to 50 nM after 24 hrs by immunoblotting analysis; format: functional, cell-based
[21] = system: NCI-H1975; experiment: Antitumour activity against human NCI-H1975 cells xenografted in Balb/c mouse assessed as tumour size at 8 mg/kg, ip administered three times per week and measured on day 21 (reference value: 2153 +/- 126.3 mm3); format: functional
In short: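 H1975 tumours grown in the right flank of 6-week-old BALB/c nude mice. DMSO vehicle or 4 or 8 mg/kg compound in DMSO given ip three times weekly. Tumour volume calculated as 0.5W²L before each dose and compared on day 21.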

[22] = Toxicity in Balb/c mouse xenografted with human KBtax cells assessed as effect on body mass at 8 mg/kg, ip administered 3 times per week and measured after 21 days; format: organism-based; conditions: in vivo, 504 h
In short: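 KBtax cells (1×10^7) injected subcutaneously into right flank of 6-week-old BALB/c nude mice; after tumor establishment, compounds dissolved in DMSO given intraperitoneally three times a week for 21 days alongside DMSO vehicle group (n = 5 per group). Body mass recorded before each dose.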

[23] = target: ATP-dependent translocase ABCB1 (Homo sapiens, UniProt P08183); experiment: Inhibition of P-gp efflux in human KBtax cells at 30 to 120 nM after 1 hr by flow cytometry; format: cell-based
ATP-dependent translocase ABCB1, sequence (P08183 whole entry): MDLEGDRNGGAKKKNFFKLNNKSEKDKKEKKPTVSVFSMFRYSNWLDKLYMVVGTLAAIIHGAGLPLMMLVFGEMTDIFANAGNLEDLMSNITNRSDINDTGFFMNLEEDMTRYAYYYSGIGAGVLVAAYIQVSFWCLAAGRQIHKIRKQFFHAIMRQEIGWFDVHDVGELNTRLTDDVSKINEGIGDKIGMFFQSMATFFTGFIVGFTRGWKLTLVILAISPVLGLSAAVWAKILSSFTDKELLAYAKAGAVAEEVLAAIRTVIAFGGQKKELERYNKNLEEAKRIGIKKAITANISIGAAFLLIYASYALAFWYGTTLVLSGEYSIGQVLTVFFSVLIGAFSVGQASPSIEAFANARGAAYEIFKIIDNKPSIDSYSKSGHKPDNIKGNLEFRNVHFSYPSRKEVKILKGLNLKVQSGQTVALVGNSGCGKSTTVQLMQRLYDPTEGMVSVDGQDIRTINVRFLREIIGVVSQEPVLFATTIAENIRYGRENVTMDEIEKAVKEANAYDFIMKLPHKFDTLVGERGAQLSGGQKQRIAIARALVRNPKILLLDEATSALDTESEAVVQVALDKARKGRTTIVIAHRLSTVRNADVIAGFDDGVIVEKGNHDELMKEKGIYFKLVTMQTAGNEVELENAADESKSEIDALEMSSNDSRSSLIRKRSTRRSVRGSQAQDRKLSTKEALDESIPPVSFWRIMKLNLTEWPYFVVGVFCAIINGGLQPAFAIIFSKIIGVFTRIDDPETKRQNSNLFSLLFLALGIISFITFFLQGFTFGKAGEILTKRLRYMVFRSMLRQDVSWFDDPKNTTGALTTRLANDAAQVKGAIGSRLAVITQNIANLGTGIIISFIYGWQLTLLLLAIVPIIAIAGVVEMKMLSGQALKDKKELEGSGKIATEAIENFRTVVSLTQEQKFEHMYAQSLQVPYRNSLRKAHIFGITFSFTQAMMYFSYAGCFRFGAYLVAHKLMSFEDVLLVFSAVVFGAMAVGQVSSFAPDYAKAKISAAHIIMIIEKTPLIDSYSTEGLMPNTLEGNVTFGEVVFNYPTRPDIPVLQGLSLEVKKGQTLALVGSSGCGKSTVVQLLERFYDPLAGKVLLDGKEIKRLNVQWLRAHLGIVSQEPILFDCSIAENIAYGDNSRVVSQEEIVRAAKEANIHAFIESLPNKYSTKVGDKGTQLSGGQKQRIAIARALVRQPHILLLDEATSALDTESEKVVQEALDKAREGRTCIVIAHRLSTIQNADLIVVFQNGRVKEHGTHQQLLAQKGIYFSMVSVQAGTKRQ
In short: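 KBtax cells (2.5×10^5 per test) loaded with rhodamine in cold medium on ice for 1 h. Then resuspended in 37 °C medium with compound and held 1 h at 37 °C for efflux. Retained fluorescence measured by flow cytometry; verapamil used as P-gp inhibitor reference.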

[24] = species on record: Homo sapiens; experiment: Effect on p-gp expression in human KBtax cells at 30 to 60 nM after 24 hrs by immunoblotting analysis; format: functional, cell-based
[25] = species on record: Homo sapiens; experiment: Induction of apoptosis in human KBtax cells assessed as PARP cleavage at 30 to 60 nM after 24 hrs by immunoblotting analysis; format: functional, cell-based

- IC50 [2]: 50 nM
- IC50 [4]: 28 nM
- IC50 [6]: 35 nM
- IC50 [7]: 38 nM
- Activity [17]: Active
- Activity [18]: Dose-dependent effect
- Activity [19]: Dose-dependent effect
Compound: CCOC(=O)c1ccc2nc(-c3ccccc3)cc(O)c2c1
- IC50 [1]: 16 nM
- IC50 [3]: 84 nM
- IC50 [5]: 52 nM
- IC50 [8]: > 10000 nM
- Activity [9]: Active
- Activity [10]: Tde
- Activity [11]: Tde
- Activity [12]: Dose-dependent effect
- Activity [13]: Active
- Activity [14]: Dose-dependent effect
- Activity [15]: Active
- Activity [16]: Active

- inhibition (INH) [23]: Not Active
Compound: CCOC(=O)c1ccc2[nH]c(-c3cccc(F)c3)cc(=O)c2c1
- Activity [20]: Active
- Activity [21]: 972.5 mm3
- Activity [22]: Non-Toxic
- Activity [24]: inactive
- Activity [25]: Active
